From ChEMBL document CHEMBL1123083, “Synthesis and antiherpetic activity of (S)-, (R)-, and (+/-)-9-[(2,3-dihydroxy-1-propoxy)methyl]guanine, linear isomers of 2'-nor-2'-deoxyguanosine” (J Med Chem, 1985)
Values after ≈ are worked out from the molar mass of the structure shown. Active and inactive are the calls of the source. The rule behind the calls is not given here.

What was measured:
Human alphaherpesvirus 1 [1] = assay: Efficacy was evaluated against Oraficial HSV-1 infection in mice with lesions administered topically at a dose 1 mg/kg per day.; format: ADME, organism-based; conditions: mouse, in vivo
Summary of the method: (§1)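 Mice were infected orofacially with HSV-1 strain S. Each treatment was 10 μL of compound at the stated percent concentration in a hydroalcoholic vehicle. Application began 3 h after infection and was repeated at 3-h intervals: three treatments on day 1 and four on each of the next 2 days. Lesion incidence and average lesion score were read on day 7 (95% CI). Significance was judged against placebo (p < 0.05).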

Human alphaherpesvirus 1 [2] = assay: Efficacy was evaluated against Systemic HSV-1 infection in mice at a daily dose of 0.8 mg/kg administered subcutaneously.; format: ADME, organism-based; parameters: dose 0.8 mg/kg, route subcutaneous; conditions: mouse, in vivo, sc
Summary of the method: (§2)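 ICR/Ha mice (10–20 g, mixed sex) were infected intraperitoneally with 50–100 LD50 of HSV-1 Schooler. Subcutaneous dosing of 0.1 mL twice daily for 4 days started immediately after infection. Groups were of about 10 mice. Survival was recorded daily for 15 days and reported as survivors/total and mean survival time (95% CI). Transformed survival times were compared with placebo-treated infected mice (p < 0.05).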

Human alphaherpesvirus 1 [3] = assay: Efficacy was evaluated against Oraficial HSV-1 infection in mice with lesions administered orally at dose 0.8 mg/kg per day; Tested mice 10; format: ADME, organism-based; parameters: route oral; conditions: mouse, in vivo, po
Summary of the method: (§3)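 HSV-1 strain S inoculated in the orofacial area of mice as previously described. Half-daily doses given by gavage 8 h apart, starting 3 h after infection, for 7 days. On day 7 after infection, mice with lesions per group and average lesion score were recorded (95% confidence interval). Significance was judged against placebo-treated infected mice (p < 0.05).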

Human alphaherpesvirus 1 [4] = assay: Efficacy was evaluated against Oraficial HSV-1 infection in mice with lesions administered topically at a dose 0.02 mg/kg per day; Tested mice 10; format: ADME, organism-based; conditions: mouse, in vivo; summary of the method: as §1
Human alphaherpesvirus 1 [5] = assay: Efficacy was evaluated against Oraficial HSV-1 infection in mice with lesions administered topically at a dose 0.06 mg/kg per day; Tested mice 10; format: ADME, organism-based; conditions: mouse, in vivo; summary of the method: as §1
Human alphaherpesvirus 1 [6] = assay: Efficacy was evaluated against Oraficial HSV-1 infection in mice with lesions administered topically at a dose 0.25 mg/kg per day; Tested mice 10; format: ADME, organism-based; conditions: mouse, in vivo; summary of the method: as §1
Human alphaherpesvirus 1 [7] = assay: Efficacy was evaluated against Oraficial HSV-1 infection in mice with lesions administered topically at a dose 1 mg/kg per day; Tested mice 10; format: ADME, organism-based; conditions: mouse, in vivo; summary of the method: as §1
Human alphaherpesvirus 1 [8] = assay: Efficacy was evaluated against Systemic HSV-1 infection in mice at a daily dose of 12.5 mg/kg administered subcutaneously.; format: ADME, organism-based; parameters: dose 12.5 mg/kg, route subcutaneous; conditions: mouse, in vivo, sc; summary of the method: as §2
Human alphaherpesvirus 1 [9] = assay: Efficacy was evaluated against Systemic HSV-1 infection in mice at a daily dose of 12.5 mg/kg administered orally.; format: ADME, organism-based; parameters: dose 12.5 mg/kg; conditions: mouse, in vivo, po
Summary of the method: (§4)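 Mixed-sex ICR/Ha mice (10–20 g) were infected intraperitoneally with 50–100 LD50 of HSV-1 Schooler. Oral dosing of 0.1 mL twice daily for 7 days began immediately after infection. Groups were of about 10 mice. Deaths were recorded daily for 15 days, giving survivors/total and mean survival time with 95% CI. Significance was judged against placebo-treated infected mice using transformed survival times.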

Human alphaherpesvirus 1 [10] = assay: Efficacy was evaluated against Systemic HSV-1 infection in mice at a daily dose of 3.1 mg/kg administered subcutaneously.; format: ADME, organism-based; parameters: dose 3.1 mg/kg, route subcutaneous; conditions: mouse, in vivo, sc; summary of the method: as §2
Human alphaherpesvirus 1 [11] = assay: Efficacy was evaluated against Systemic HSV-1 infection in mice at a daily dose of 3.1 mg/kg administered orally.; format: ADME, organism-based; parameters: dose 3.1 mg/kg; conditions: mouse, in vivo, po; summary of the method: as §4
Human alphaherpesvirus 1 [12] = assay: Efficacy was evaluated against Oraficial HSV-1 infection in mice with lesions administered orally at a dose 50 mg/kg per day.; format: ADME, organism-based; parameters: route oral; conditions: mouse, in vivo, po; summary of the method: as §3
Human alphaherpesvirus 1 [13] = assay: Efficacy was evaluated against Oraficial HSV-1 infection in mice with lesions administered topically at a dose 0.02 mg/kg per day.; format: ADME, organism-based; conditions: mouse, in vivo; summary of the method: as §1
Human alphaherpesvirus 1 [14] = assay: Efficacy was evaluated against Oraficial HSV-1 infection in mice with lesions administered orally at a dose 0.8 mg/kg per day.; format: ADME, organism-based; parameters: route oral; conditions: mouse, in vivo, po; summary of the method: as §3
Human alphaherpesvirus 1 [15] = assay: Efficacy was evaluated against Oraficial HSV-1 infection in mice with lesions administered orally at a dose 12.5 mg/kg per day.; format: ADME, organism-based; parameters: route oral; conditions: mouse, in vivo, po; summary of the method: as §3
Human alphaherpesvirus 1 [16] = assay: Efficacy was evaluated against Oraficial HSV-1 infection in mice with lesions administered topically at a dose 0.06 mg/kg per day.; format: ADME, organism-based; conditions: mouse, in vivo; summary of the method: as §1
Human alphaherpesvirus 1 [17] = assay: Efficacy was evaluated against Oraficial HSV-1 infection in mice with lesions administered topically at a dose 0.25 mg/kg per day.; format: ADME, organism-based; conditions: mouse, in vivo; summary of the method: as §1
Human alphaherpesvirus 1 [18] = assay: Efficacy was evaluated against Oraficial HSV-1 infection in mice with lesions administered orally at a dose 12.5 mg/kg per day; Tested mice 10; format: organism-based; parameters: route oral; conditions: mouse, in vivo, po; summary of the method: as §3
Human alphaherpesvirus 1 [19] = assay: Efficacy was evaluated against Oraficial HSV-1 infection in mice with lesions administered orally at a dose 3.1 mg/kg per day; Tested mice 10; format: organism-based; parameters: route oral; conditions: mouse, in vivo, po; summary of the method: as §3
Human alphaherpesvirus 1 [20] = assay: Efficacy was evaluated against Oraficial HSV-1 infection in mice with lesions administered orally at a dose 50 mg/kg per day; Tested mice 10; format: organism-based; parameters: route oral; conditions: mouse, in vivo, po; summary of the method: as §3
Human alphaherpesvirus 1 [21] = assay: Efficacy was evaluated against Systemic HSV-1 infection in mice at a daily dose of 0.8 mg/kg administered subcutaneously; Tested mice 10; format: organism-based; parameters: dose 0.8 mg/kg, route subcutaneous; conditions: mouse, in vivo, sc; summary of the method: as §2
Human alphaherpesvirus 1 [22] = assay: Efficacy was evaluated against Systemic HSV-1 infection in mice at a daily dose of 12.5 mg/kg administered subcutaneously; Tested mice 10; format: organism-based; parameters: dose 12.5 mg/kg, route subcutaneous; conditions: mouse, in vivo, sc; summary of the method: as §2
Human alphaherpesvirus 1 [23] = assay: Efficacy was evaluated against Systemic HSV-1 infection in mice at a daily dose of 12.5 mg/kg administered orally; Tested mice 9; format: organism-based; parameters: dose 12.5 mg/kg; conditions: mouse, in vivo, po; summary of the method: as §4
Human alphaherpesvirus 1 [24] = assay: Efficacy was evaluated against Systemic HSV-1 infection in mice at a daily dose of 3.1 mg/kg administered subcutaneously; Tested mice 10; format: ADME, organism-based; parameters: dose 3.1 mg/kg, route subcutaneous; conditions: mouse, in vivo, sc; summary of the method: as §2
Human alphaherpesvirus 1 [25] = assay: Efficacy was evaluated against Systemic HSV-1 infection in mice at a daily dose of 3.1 mg/kg administered orally; Tested mice 10; format: organism-based; parameters: dose 3.1 mg/kg; conditions: mouse, in vivo, po; summary of the method: as §4
Human alphaherpesvirus 1 [26] = assay: Efficacy was evaluated against Systemic HSV-1 infection in mice at a daily dose of 50 mg/kg administered orally; Tested mice 10; format: organism-based; parameters: dose 50 mg/kg; conditions: mouse, in vivo, po; summary of the method: as §4
Human alphaherpesvirus 1 [27] = assay: Evaluated for DNA polymerase inhibition activity against herpes simplex virus-1 (HSV-1); format: functional
Summary of the method: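 Step II mixture supplied the phosphorylated test material. Step I: compound with HSV-1 thymidine kinase, 4 h, 37 °C. Step II: then HSV-1-infected HeLa crude extract plus GMP kinase, overnight, 30 °C. A 20 μL sample went to a 1 h, 37 °C DNA polymerase assay at pH 8 with activated salmon sperm DNA, 0.05 mM each dNTP ([³H]dTTP) and infected HeLa extract. (NH₄)₂SO₄ 0.1 M was present for the viral enzyme and omitted for the cellular polymerases. Read-out: TCA-precipitable radioactivity.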

Human alphaherpesvirus 1 [28] = assay: In vitro anti viral activity tested against HSV-1(Schooler) virus on Rabbit kidney cell cultures; 0.5-1.5; format: functional; conditions: Human alphaherpesvirus 1, kidney; read-out: ED50 (the source's name)
Summary of the method: (§5)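 Confluent primary rabbit kidney monolayers were preincubated with serial drug dilutions in EMEM with 2% fetal calf serum and neomycin. They were then challenged with about 10 TCID50 of HSV-1 Schooler or HSV-2 Curtis and incubated at 37 °C. Cytopathology was scored on day 5. ED50 is the concentration preventing cytopathology in half of the infected cultures.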

Human alphaherpesvirus 2 = assay: In vitro anti viral activity tested against HSV-2(Curtis) virus on Rabbit kidney cell cultures; 1-3; format: functional; conditions: Human alphaherpesvirus 2, kidney; read-out: ED50 (the source's name); summary of the method: as §5
Human alphaherpesvirus 1 [29] = assay: Efficacy was evaluated against Systemic HSV-1 infection in mice at a daily dose of 50 mg/kg administered orally.; format: ADME, organism-based; parameters: dose 50 mg/kg; conditions: mouse, in vivo, po; summary of the method: as §4
[30] = tested on: DNA polymerase (Homo sapiens); assay: Evaluated for DNA polymerase inhibition activity against HeLa cells.
Human betaherpesvirus 5 = assay: In vitro anti viral activity tested against HCMV(AD169) virus on MRC-5 cell monolayers; NA=Not active at 25 ug/mL; format: functional, organism-based; conditions: MRC5
Summary of the method: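 MRC-5 monolayers were infected with HCMV AD169 for 1 h at 37 °C. Compound diluted in maintenance medium was then added and incubation continued for 7 days at 37 °C. Monolayers were stained and plaques counted. ED50 is the concentration reducing plaque number by 50%.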

Nc1nc(O)c2ncn(COCC(O)CO)c2n1 (single isomer, unassigned; form 2) [listing 1 of 2 here] was tested, and the Average lesion score (Human alphaherpesvirus 1 [1]) was 0.4, the Average survival (Human alphaherpesvirus 1 [2]) was 6.7 days and the Mice with lesions (Human alphaherpesvirus 1 [3]) was 9. The Mice with lesions (Human alphaherpesvirus 1 [4]) was 9, the Mice with lesions (Human alphaherpesvirus 1 [5]) was 6 and the Mice with lesions (Human alphaherpesvirus 1 [6]) was 5. It also gave a Mice with lesions (Human alphaherpesvirus 1 [7]) of 2, an Average survival (Human alphaherpesvirus 1 [8]) of 10.7 days and an Average survival (Human alphaherpesvirus 1 [9]) of 8.1 days. The Average survival (Human alphaherpesvirus 1 [10]) was 7.6 days, the Average survival (Human alphaherpesvirus 1 [11]) was 6.9 days and the Average lesion score (Human alphaherpesvirus 1 [12]) was 0.15. The Average lesion score (Human alphaherpesvirus 1 [13]) was 2.75, the Average lesion score (Human alphaherpesvirus 1 [14]) was 3.45 and the Average lesion score (Human alphaherpesvirus 1 [15]) was 0.75. It also gave an Average lesion score (Human alphaherpesvirus 1 [16]) of 1.4, an Average lesion score (Human alphaherpesvirus 1 [17]) of 1.35 and a Mice with lesions (Human alphaherpesvirus 1 [18]) of 5. For the same compound, the Mice with lesions (Human alphaherpesvirus 1 [19]) was 8, the Mice with lesions (Human alphaherpesvirus 1 [20]) was 1 and the Survivors (Human alphaherpesvirus 1 [21]) was 0. For the same compound, the Survivors (Human alphaherpesvirus 1 [22]) was 4, the Survivors (Human alphaherpesvirus 1 [23]) was 0 and the Survivors (Human alphaherpesvirus 1 [24]) was 1. The Survivors (Human alphaherpesvirus 1 [25]) was 0, the Survivors (Human alphaherpesvirus 1 [26]) was 3 and the Inhibition (Human alphaherpesvirus 1 [27]) was 57%. For the same compound, the EC50 (Human alphaherpesvirus 1 [28]) was 0.5 µg/mL (≈ 1.96 µM), the EC50 (Human alphaherpesvirus 2) was 1 µg/mL (≈ 3.92 µM) and the Average survival (Human alphaherpesvirus 1 [29]) was 12.9 days. For the same compound, the Inhibition [30] was 10%.

In the case of Nc1nc(O)c2ncn(COCC(O)CO)c2n1 (single isomer, unassigned; form 2) [listing 2 of 2 here], the ED50 (Human betaherpesvirus 5) is reported as “inactive”.
